This passage reports IC50 results from ChEMBL document CHEMBL1649400, “Synthesis and antitumor activity of ureas containing pyrimidinyl group” (Eur J Med Chem, 2011).

Structures are written as SMILES. A value given as a limit tells only on which side of the number the result lay.

Format in all cases: functional, cell-based
For one experiment, the system named is MGC-803. The experiment in a line: Cytotoxicity against human MGC803 cells after 3 days by MTT assay. The following applies: MGC-803, 72 h. The essentials: (§1)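 Cells grown in RPMI 1640 with 10% fetal calf serum were plated from suspension and held 12 h at 37 °C, 5% CO2. Test sample was then added and cells were cultured 3 days at 37 °C. MTT was added for 4 h at 37 °C, supernatant removed, formazan dissolved in DMSO, absorbance read at 570 nm. IC50 = concentration giving 50% growth inhibition versus untreated control.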

Another experiment deals with MCF7. Put plainly: Cytotoxicity against human MCF7 cells after 3 days by MTT assay. The following applies: MCF7, 72 h. The essentials: as §1
A general note: Tetrazolium dyes change colour on reduction, which living cells bring about.

Experiment [1] is described as follows: Cytotoxicity against human CNE2 cells after 3 days by MTT assay. The following applies: CNE-2, 72 h. The gist of the method:
as §1

A further experiment relates to KB. The experiment in a line: Cytotoxicity against human KB cells after 3 days by MTT assay. The following applies: 72 h. The essentials: as §1

One may read the IC50 as the concentration needed to halve the response being measured. A high value points to a need for much substance.

Turning to `Cc1cc(C)nc(Sc2ccc(NC(=O)Nc3ccccc3)cc2)n1`, the IC50 is 40.1 µM in the experiment with MGC-803, > 50 µM in the experiment with MCF7, 22 µM in experiment [1] and 25.7 µM with KB.

Regarding `Cc1cc(C)nc(Sc2ccc(NC(=O)Nc3ccc(Cl)cc3Cl)cc2)n1`, the IC50 with MGC-803 is > 50 µM; with MCF7, > 50 µM; in experiment [1] it was 23.2 µM; in the experiment on KB it was 15.5 µM.

Turning to `Cc1cc(C)nc(Oc2ccc(NC(=O)Nc3ccc(Cl)cc3)cc2)n1`, the IC50 in the experiment with MGC-803 was > 50 µM; in the experiment on MCF7, > 50 µM; in experiment [1] it was 20.4 µM; in the experiment on KB, 25.4 µM.

In the case of `Cc1cc(C)nc(Sc2ccc(NC(=O)Nc3ccc(OC(F)(F)F)cc3)cc2)n1`, the IC50 turned out to be 13.8 µM in the experiment with MGC-803, 41.7 µM in the experiment with MCF7, 22.8 µM in experiment [1] and 20 µM with KB.

`Cc1cccc(NC(=O)Nc2ccc(Oc3nc(C)cc(C)n3)cc2)c1`: the IC50 in the experiment on KB is > 50 µM.

On to `Cc1cc(C)nc(Sc2ccc(NC(=O)Nc3ccc(F)cc3)cc2)n1`, for which the IC50 in the experiment on MGC-803 was > 50 µM; in the experiment with MCF7, > 50 µM; in experiment [1], 34.1 µM; with KB, 32.1 µM.

Turning to `O=c1[nH]cc(F)c(=O)[nH]1` [FLUOROURACIL], the half-inhibitory concentration (IC50) was 12.6 µM in the experiment with MGC-803, 15.2 µM with MCF7, 13.1 µM in experiment [1] and 11.9 µM with KB.

Regarding `COc1ccc(NC(=O)Nc2ccc(Cl)cc2)cc1`, the IC50 (with MCF7; in experiment [1]; in the experiment with KB) was > 50 µM each time.

`COc1ccc(NC(=O)Nc2ccc(Cl)cc2Cl)cc1`: the 50% inhibitory concentration (IC50) (in the experiment with MGC-803; with MCF7; in experiment [1]; in the experiment with KB) was > 50 µM each time.

With `Cc1cc(C)nc(Oc2ccc(NC(=O)Nc3ccc(Cl)cc3Cl)cc2)n1`, the IC50 with MGC-803 was determined as 35.4 µM; with MCF7, 47.8 µM; in experiment [1], 38.9 µM; in the experiment with KB, 31.8 µM.

For `Cc1cc(C)nc(Oc2ccc(NC(=O)Nc3ccccc3)cc2)n1`, the IC50 with KB was > 50 µM.

On to `Cc1cccc(NC(=O)Nc2ccc(Sc3nc(C)cc(C)n3)cc2)c1`, for which the IC50 was 25.3 µM in the experiment on MGC-803, 37 µM with MCF7, > 50 µM in experiment [1] and 47.8 µM in the experiment with KB.

`Cc1cc(C)nc(Oc2ccc(NC(=O)Nc3ccc(F)cc3)cc2)n1`: the IC50 in the experiment on MGC-803 is > 50 µM; with MCF7, > 50 µM; in experiment [1], 46.9 µM; in the experiment with KB, 48.4 µM.

In the case of `Cc1cc(C)nc(Sc2ccc(NC(=O)Nc3ccc(Cl)cc3)cc2)n1`, the IC50 amounted to 26.1 µM in the experiment with MGC-803, 35.3 µM in the experiment with MCF7, 13.5 µM in experiment [1] and 10.2 µM in the experiment with KB.

For `Cc1cc(C)nc(Oc2ccc(NC(=O)Nc3ccc(OC(F)(F)F)cc3)cc2)n1`, the IC50 in the experiment on MGC-803 is > 50 µM; in the experiment on MCF7, > 50 µM; in experiment [1], 30.8 µM; in the experiment on KB it was 28.9 µM.
